# Shown are actives, neighbours in structure and some others; about 4.9% of the full set was active somewhere.
# STAT3 blocker – STAT3 signaling inhibition; U3A cells, IL-6 STAT3-luciferase reporter, luminescence; host cell line lacks STAT1; actives 0.89% (n = 190,000); inhibition, % at 5.5 µM;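 active = inhibition above the mean inhibition across all screened compounds plus 3 SD, cut at about 44% in these data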;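 also: 0% = DMSO only wells and 100% = 100 µM nifuroxazide control wells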
# APP 5'UTR act – APP 5'UTR luciferase reporter activation | actives 1% (n = 190,000) | activation, % at 2 µM | SH-SY5Y APP 5'UTR luciferase reporter, luminescence; zero percent = DMSO vehicle wells | AID 1276;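 active = activation above a set limit, based on mean plus 3 SD of controls, cut at about 140% in these data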
# STAT3 act – increases IL-6 driven STAT3 reporter signal. actives 0.91% (n = 190,000). activation (% of control), % at 5.6 µM. U3A cells, IL-6 STAT3-luciferase reporter, luminescence; 100% = signal with IL-6 EC80 alone. AID 871;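 active = activation above the screen-wide mean of compound activation plus 3 SD, cut at about 130% in these data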;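 also: 0% = background luminescence of wells with medium and substrate only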
#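 Detection: reporter luminescence signal / Assay system: STAT1-lacking human U3A cells, STAT3 luciferase reporter / Incubation: compound pre-incubation 1 h before IL-6, then 6 h stimulation at 37 °C / Control set: IL-6-only high control / Read-out: % activation relative to IL-6 control / Probe or stimulus: Interleukin-6, 33 ng/mL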
# STAT1 blocker – STAT1 signaling inhibition | actives 0.35% (n = 200,000) | inhibition, % at 5.5 µM | AID 920 | NIH 3T3 STAT1-luciferase reporter, IFN-gamma, luminescence;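 active = inhibition above a set limit, the mean inhibition across all tested compounds plus 3 SD, cut at about 34% in these data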;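 also: 0% = IFN-gamma with DMSO and 100% = IFN-gamma with 300 µM nifuroxazide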
# STAT1 act – increases IFN-gamma driven STAT1 reporter signal | actives 2.6% (n = 200,000) | activation (% of control), % at 5.5 µM | AID 932 | NIH 3T3 STAT1-luciferase reporter, luminescence; 100% = IFN-gamma alone, no compound;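 active = activation above the screen-wide mean activation plus 3 SD, cut at about 130% in these data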;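 also: raw ratio to IFN-gamma control signal so 100% means no change and 0% no light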
# NF-kB expr up – compounds increasing NF-kB expression in human neuronal cells; NF-kB reporter expression; hits give high values; fold change at 12.5 µM; actives 1.6% (n = 190,000); AID 1239; in the data active = fold change above about 3.3
# * = called active by the depositor; . = no result shown.
SMILES,STAT3 blocker,APP 5'UTR act,STAT3 act,STAT1 blocker,STAT1 act,NF-kB expr up
c1ccn2cc(CSc3nnc4ccccn34)nc2c1,-12,94,114,-51,147*,2.3
COc1ccc(/C=N/Nc2ncccc2[N+](=O)[O-])c(OC)c1,74*,137*,41,57*,47,7.9*
CC(c1ccccn1)N(Cc1ccco1)C(=S)Nc1cccc(F)c1 (configuration not stated),4,-5,101,3,98,0.94
O=[N+]([O-])c1ccc(C2Oc3ccccc3C3CC(c4ccccc4)=NN32)s1 (configuration not stated),-44,124,133*,8,93,8.8*
O=C(Nc1ccc2c(c1)OCCO2)c1cnc2n(c1=O)CCS2,13,57,93,-47,142*,3.1
CCOC(=O)N1CCN(C(=O)CCSc2ccccc2)CC1,-2,75,108,-37,134*,1.8
Cc1cc(NC(=O)CSc2nnc(-c3c[nH]c4ccccc34)n2C)no1,.,1,.,9,91,0.89
COc1ccc(NC(=S)NN(C)C(=S)Nc2ccc(OC)cc2)cc1,5,-93,100,-4,104,1
CC(C)(C)C(=O)CSc1nnc(Nc2ccccc2)s1,-10,16,113,-35,130*,1.8
O=C(CSC1=NCCN1)Nc1cccc(C(F)(F)F)c1,-8,-2,106,-44,142*,1.2
Nc1ccc(C(=O)OCc2nc3c(ccc4ccccc43)[nH]2)cc1,-39,92,136*,-53,151*,2.4
O=C(O)c1cn(-c2ccc(F)c(F)c2)c2c(F)c(F)c(F)c(F)c2c1=O,15,3,93,14,87,1.3
COc1ccc(N=Cc2c(O)c3ccccc3oc2=O)cc1,-19,14,111,-44,140*,0.93
Cc1ccc(C(=O)NCCSC(C)(C)C)cc1,22,125,86,-31,128,4.1*
O=C(NC12CC3CC(CC(C3)C1)C2)c1ccc(-c2ccc(Br)cc2)o1,-2,117,104,-48,144*,0.84
CN(C)c1cccc(C(=O)N/N=C/c2ccccc2F)c1,89*,139*,28,69*,36,5*
Cc1ccc(/C=C2\SC(N3CCN(C(c4ccccc4)c4ccccc4)CC3)=NC2=O)o1,12,4,92,13,88,1.4
CCOC(=O)CSc1n[nH]c(NC(C)=O)n1,8,-10,98,3,96,1
COc1ccc(/C=N/n2cnnc2SCCO)cc1OC,-13,9,112,1,99,1.4
CNCC(=O)N(CC(C)C)c1c(N)n(CC(C)C)c(=O)[nH]c1=O,0,-3,102,4,95,0.88
CCCC1=Nc2cc(C(=O)NCCCOC(C)C)ccc2Sc2ccccc21,8,-2,98,10,91,1.1
CC1C(=O)NN=C1C(=O)N/N=C/c1cccs1 (configuration not stated),5,21,100,-7,108,1.2
Cc1c(C(=O)Nc2cnccn2)oc2ccccc12,-24,28,124,-23,121,4.7*
Cc1ccc(-n2ncc3c(=O)n(CC(=O)NC4CCCCC4)cnc32)cc1,2,-2,103,0,100,1
c1ccc(-n2ncc3c(N4CCCCC4)ncnc32)cc1,96*,115,25,66*,40,2
CC(=O)c1cccc(NC(=O)c2cnn3ccccc23)c1,26,.,85,-32,129*,3.4*
COc1ccc(/C=C/CN2CCCC(C(=O)c3ccc(OC)c(F)c3)C2)cc1 (configuration not stated),-2,2,113,5,95,1
Cc1ccc2nc(Cc3ccc(N)cc3)[nH]c2c1,-2,160*,112,-35,131*,1.5
CC(=O)c1c(OC(=O)c2ccccc2Br)ccc2c(C)cc(=O)oc12,10,-11,99,4,96,0.88
COc1cccc(-c2cc3nc4c(c(NCC(C)(C)CN(C)C)n3n2)CCCC4)c1,-8,103,108,-45,140*,0.9

# Assay outcomes from PubChem.
